From ChEMBL document CHEMBL1134649, “Syntheses and structure--activity relationships of novel apio and thioapio dideoxydidehydronucleosides as anti-HCMV agents” (J Med Chem, 2001)
Converted amounts (≈) assume the structure as drawn.

Columns and labels:
Human betaherpesvirus 5 [1] = experiment: Antiviral activity was determined against Human cytomegalovirus (HCMV) strain Davis using CPE inhibition assay; format: functional, organism-based
In short: (§1)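 HEL cells in stationary phase were infected at 2–4 CCID50 per well and the virus was adsorbed 2 h at 37 °C. Unadsorbed virus was removed and compound in MEM/2% FBS was added, in duplicate per concentration, for 6 days. CPE was read either microscopically (70% ethanol fixation, Giemsa stain) or by fluorescein diacetate fluorescence (485/538 nm). EC50 was taken from semilog plots of %CPE against concentration.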

Human betaherpesvirus 5 [2] = experiment: Antiviral activity was determined against Human cytomegalovirus (HCMV) strain AD-169 using CPE inhibition assay; format: functional, organism-based; in short: as §1
HEL 299 = experiment: Cytotoxic concentration of compound was tested against HEL299(human embryonic lung fibroblast) cells using cytotoxic assay; format: functional
In short: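 Run as a mock-infected control alongside the antiviral assay in HEL cells, with the same 6-day incubation in MEM/2% FBS. Viability was read by propidium iodide fluorescence in place of fluorescein diacetate. CC50 is the concentration giving 50% loss of viability.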

Structure (SMILES)	EC50 (Human betaherpesvirus 5 [1])	EC50 (Human betaherpesvirus 5 [2])	CC50 (HEL 299)
O=C(O)P(=O)(O)O [FOSCARNET]	38.7 µg/mL (≈ 307 µM)	64.9 µg/mL (≈ 515 µM)	> 300 µg/mL
O=c1[nH]c(=O)n(C2C=C(CO)CO2)cc1Cl (stereo not given)	25.1 µg/mL (≈ 103 µM)	41.7 µg/mL (≈ 170 µM)	63.3 µg/mL (≈ 259 µM)
Cc1cn(C2C=C(CO)CO2)c(=O)[nH]c1=O (stereo not given)	16.6 µg/mL (≈ 74 µM)	33.3 µg/mL (≈ 149 µM)	> 100 µg/mL
Nc1nc2c(ncn2COC(CO)CO)c(=O)[nH]1 [GANCICLOVIR]	0.61 µg/mL (≈ 2.39 µM)	1.09 µg/mL (≈ 4.27 µM)	> 10 µg/mL
Cc1cn(C2C=C(CO)CS2)c(=O)[nH]c1=O (stereo not given)	> 100 µg/mL	> 100 µg/mL	> 100 µg/mL
O=c1[nH]c(=O)n(C2C=C(CO)CO2)cc1Br (stereo not given)	25.4 µg/mL (≈ 87.9 µM)	33.7 µg/mL (≈ 117 µM)	> 100 µg/mL
O=c1[nH]c(=O)n(C2C=C(CO)CO2)cc1I (stereo not given)	27.2 µg/mL (≈ 80.9 µM)	44.1 µg/mL (≈ 131 µM)	> 100 µg/mL
O=c1ccn(C2C=C(CO)CS2)c(=O)[nH]1 (stereo not given)	> 100 µg/mL	> 100 µg/mL	> 100 µg/mL
O=c1ccn(C2C=C(CO)CO2)c(=O)[nH]1 (stereo not given)	> 33.3 µg/mL	11.7 µg/mL (≈ 55.7 µM)	33.3 µg/mL (≈ 158 µM)
O=c1[nH]c(=O)n(C2C=C(CO)CO2)cc1F (stereo not given)	2.81 µg/mL (≈ 12.3 µM)	6.9 µg/mL (≈ 30.2 µM)	> 100 µg/mL
